This is an account of results in ChEMBL document CHEMBL2375262, “Thiazolidin-4-one and thiazinan-4-one derivatives analogous to rosiglitazone as potential antihyperglycemic and antidyslipidemic agents” (2013).

What all share (assay type): functional
Test [1] deals with Mus musculus. As to the kind of experiment: Antihyperglycemic activity in db/db mouse assessed as inhibition of post prandial blood glucose level at 30 mg/kg, po qd administered 15 days by OGTT relative to vehicle-treated control. Conditions: 360 h. In short, it runs like this:
(§1)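 Male db/db mice, 10-12 weeks, >40 g, with blood glucose 180-300 mg/dl; six per group. Dosed orally once daily in 1% gum acacia on days 1-15, with vehicle controls. Blood glucose was read daily. OGTT on days 10 and 15 after an overnight fast: glucose at -30, 0, 30, 60, 90 and 120 min around an oral 3.0 g/kg glucose load. Activity was taken from AUC versus control; Dunnett's test.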

The test system of test [2] is Mus musculus. Briefly: Antihyperglycemic activity in db/db mouse assessed as reduction of blood glucose level at 30 mg/kg, po qd measured daily for 15 days relative to vehicle-treated control. More on the design: scale not given: the % may be the effect or the level left. In short, it runs like this:
as §1

Test [3] has as its system Mus musculus. Briefly: Antihyperglycemic activity in db/db mouse assessed as inhibition of post prandial blood glucose level at 30 mg/kg, po qd administered 15 days measured on day 10 by OGTT relative to vehicle-treated control. The method in brief:
as §1

Test [4] relates to L6. As to the kind of experiment: Antihyperglycemic activity in rat L6 cells assessed as increase in 2-deoxy-[3H]-D-glucose uptake at 10 uM after 18 hrs by liquid scintillation counting analysis relative to control. In short, it runs like this:
(§2)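 L6 myoblasts were differentiated to myotubes in DMEM with 2% FBS, then treated for 18 h. After washes, cells took up 3 µCi 2-deoxy-[3H]D-glucose plus 20 µM unlabelled 2-deoxyglucose in HEPES-buffered saline for 15 min. Cells were lysed in 0.1 N NaOH and counted by scintillation; results are % increase over control.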

Test [5] deals with Mus musculus. Briefly: Antidyslipidemic activity in db/db mouse assessed as decrease in plasma total cholesterol level at 30 mg/kg, po qd administered 15 days measured on day 16 […] relative to vehicle-treated control. More on the design: scale not given: the % may be the effect or the level left. The method in brief:
(§3)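 Male db/db mice, 10-12 weeks old, over 40 g. After a 3-day vehicle run-in, animals with blood glucose 180-300 mg/dl were placed in groups of six and gavaged once daily on days 1-15 with a suspension in 1% gum acacia. Controls received vehicle. Terminal retro-orbital plasma was assayed for triglycerides, total and HDL-cholesterol with colorimetric kits. Dunnett's test was used.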

In test [6] the test system is Mus musculus. Briefly: Antidyslipidemic activity in db/db mouse assessed as decrease in plasma triglycerides level at 30 mg/kg, po qd administered 15 days measured on day 16 by ELISA relative to vehicle-treated control. The conditions noted are these: in the assay text read “by colorimetric assay” for “by ELISA”. More on the design: scale not given: the % may be the effect or the level left. The method in brief:
as §3
For orientation: In an ELISA, binding on a coated surface is turned into a signal by an enzyme label.

Test [7] deals with Mus musculus. As to the kind of experiment: Antidyslipidemic activity in db/db mouse assessed as increase in plasma HDL-cholesterol level at 30 mg/kg, po qd administered 15 days […] relative to vehicle-treated control.
Test [8] relates to Mus musculus. Briefly: Insulin resistance reversal activity in db/db mouse assessed as decrease in plasma insulin level at 30 mg/kg, po qd administered 15 days measured on day 16 by ELISA relative to vehicle-treated control. More on the design: scale not given: the % may be the effect or the level left. The method in brief:
(§4)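 db/db males, 10-12 weeks, >40 g, baseline glucose 180-300 mg/dl, n=6 per group. Oral suspension in 1% gum acacia given once daily for days 1-15; vehicle controls. At study end, retro-orbital plasma insulin was measured by ELISA. Groups were compared by Dunnett's test.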

The subject of test [9] is 3T3-L1. As to the kind of experiment: Induction of adipogenesis in mouse 3T3L1 cells assessed as accumulation of lipid droplets at 10 uM measured on day 9 by Oil Red O staining method relative to control. The method in brief:
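3T3-L1 preadipocytes, 2 days post-confluence, were induced with 0.5 mM IBMX, 0.25 µM dexamethasone and insulin in DMEM/10% FBS with compound present. After 3 days, medium changed to insulin alone, then to DMEM/10% FBS. On day 9, lipid droplets were stained with 0.36% Oil Red O in 60% isopropanol for 30 min and examined by microscope.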

The test system of test [10] is Mus musculus. As to the kind of experiment: Antidyslipidemic activity in db/db mouse assessed as decrease in plasma total cholesterol level at 100 mg/kg, po qd administered 15 days […] relative to vehicle-treated control. Set-up: scale not given: the % may be the effect or the level left.
Test [11] relates to Mus musculus. As to the kind of experiment: Antihyperglycemic activity in db/db mouse assessed as inhibition of post prandial blood glucose level at 100 mg/kg, po qd administered 15 days by OGTT relative to vehicle-treated control. Conditions: 360 h. In short, it runs like this:
as §1

Test [12] deals with Mus musculus. Briefly: Insulin resistance reversal activity in db/db mouse assessed as decrease in plasma insulin level at 100 mg/kg, po qd administered 15 days measured on day 16 by ELISA relative to vehicle-treated control. Set-up: scale not given: the % may be the effect or the level left. The method in brief: as §4
Test [13] has as its system Mus musculus. Briefly: Antidyslipidemic activity in db/db mouse assessed as increase in plasma HDL-cholesterol level at 100 mg/kg, po qd administered 15 days […] relative to vehicle-treated control.
Test [14] deals with Mus musculus. As to the kind of experiment: Antidyslipidemic activity in db/db mouse assessed as decrease in plasma triglycerides level at 100 mg/kg, po qd administered 15 days […] relative to vehicle-treated control. Set-up: scale not given: the % may be the effect or the level left.
For test [15], the system named is Mus musculus. As to the kind of experiment: Antihyperglycemic activity in db/db mouse assessed as reduction of blood glucose level at 100 mg/kg, po qd measured daily for 15 days relative to vehicle-treated control. Set-up: scale not given: the % may be the effect or the level left. In short, it runs like this: as §1
Test [16] deals with Mus musculus. Briefly: Antihyperglycemic activity in db/db mouse assessed as inhibition of post prandial blood glucose level at 100 mg/kg, po qd administered 15 days measured on day 10 by OGTT relative to vehicle-treated control. In short, it runs like this: as §1
In test [17] the test system is L6. Briefly: Antihyperglycemic activity in rat L6 cells assessed as increase in 2-deoxy-[3H]-D-glucose uptake at 50 uM after 18 hrs by liquid scintillation counting analysis relative to control. The method in brief:
as §2

Broadly, the inhibition in vivo is the drop in the measured response relative to a control, in per cent. Regarding `CN(CCOc1ccc(C2NC(=O)CCS2)cc1)c1ccccn1` (configuration not stated), the inhibition in vivo at 30 mg/kg in test [1] is -44.9%; in test [3], -40.8%. Moreover, the Activity in [2] is on record as 30.4%; in test [4] it was 53.5%; in test [5] it was 15.1%; in test [6], 13.2%; in test [7] it was 1.46%; in test [8] it was 28.8%.

As to `CN(CCOc1ccc(C2SCCC(=O)N2C2CC2)cc1)c1ccccn1` (configuration not stated), the inhibition in vivo at 30 mg/kg in test [1] is -27.9%; in test [3] it was -20.4%. For the same molecule, the Activity was 22.4% in test [2]; 69.5% in test [4]; 29.5% in test [5]; 29.9% in [6]; 3.38% in [7]; 26.6% in test [8].

Turning to `CC(C)N1C(=O)CCSC1c1ccc(OCCN(C)c2ccccn2)cc1` (configuration not stated), in [4], the Activity was 14.8%.

Consider `CCCCN1C(=O)CCSC1c1ccc(OCCN(C)c2ccccn2)cc1` (configuration not stated), for which the Activity in test [4] was found to be 35.4%.

Turning to `CN(CCOc1ccc(C2SCCC(=O)N2Cc2ccccc2)cc1)c1ccccn1` (configuration not stated), the inhibition in vivo at 30 mg/kg in test [1] was -42.6%; in test [3] it was -29.4%. For the same molecule, the Activity in [2] worked out at 19.1%; in test [4], 33%; in test [5] it was 9.88%; in test [6] it was 25.6%; in test [7], 6.47%; in test [8], 21.5%.

For `CCCCN1C(=O)C[S+]([O-])C1c1ccc(OCCN(C)c2ccccn2)cc1` (configuration not stated), the inhibition in vivo at 30 mg/kg in test [1] is -27.2%; in [3], -12.9%. For the same molecule, the Activity in [2] amounted to 25.9%; in test [5], 10.8%; in [6], 19.2%; in [7], 39.6%; in [8], 24.6%.

As to `CN(CCOc1ccc(C2N(Cc3ccccc3)C(=O)C[S+]2[O-])cc1)c1ccccn1` (configuration not stated), the inhibition in vivo at 30 mg/kg in test [1] was -20.2%; in test [3], -6.4%. Besides, the Activity came out at 22.1% in test [2]; 45.5% in test [4]; 18.4% in test [6]; 20% in test [7]; 20.4% in test [8].

As to `CCCCN1C(=O)CS(=O)(=O)C1c1ccc(OCCN(C)c2ccccn2)cc1` (configuration not stated), the Activity is 30.2% in [2]; 51.3% in test [4]; 7.2% in test [5]; 14.7% in [6]; 25.7% in test [7]; 28.8% in test [8].

On to `CN(CCOc1ccc(C2SCC(=O)N2C2CC2)cc1)c1ccccn1` (configuration not stated), for which the inhibition in vivo at 30 mg/kg in [1] was -40.9%; in [3] it was -26.6%. Moreover, the Activity in test [2] was determined as 25.6%; in test [4], 67.2%; in test [5] it was 12.6%; in [9], 3.87%; in test [6] it was 15.6%; in test [7], 8.8%. Further, the Activity in test [8] stood at 31.8%.

For the molecule `CCCCN1C(=O)CSC1c1ccc(OCCN(C)c2ccccn2)cc1` (configuration not stated), the inhibition in vivo at 30 mg/kg in test [1] was -25.4%; in test [3], -20.2%. The Activity amounted to 22.1% in test [2]; 4.8% in [5]; 31.8% in test [6]; 10.1% in test [7]; 17.6% in test [8].

With `CN(CCOc1ccc(C2SCC(=O)N2Cc2ccccc2)cc1)c1ccccn1` (configuration not stated), the inhibition in vivo at 30 mg/kg was -16.4% in test [1] and -4.3% in test [3]. The Activity in [2] worked out at 15.4%; in test [5], 10.2%; in test [6] it was 9.83%; in test [7], 22.2%; in [8], 22.4%.

For the molecule `CN(CCOc1ccc(C2NC(=O)CS2)cc1)c1ccccn1` (configuration not stated), the inhibition in vivo at 30 mg/kg was -36.6% in test [1] and -25.9% in test [3]. Also, the Activity was 18.5% in test [2]; 51.9% in test [4]; 19.3% in [5]; 5.53% in [9]; 14% in test [6]; 27.4% in [8].

In the case of `CN(C)C(=N)NC(=N)N` [METFORMIN], the Activity in test [10] is given as 14.6%; in [12] it was 37%; in [13] it was 6.8%; in [14], 12.1%; in test [15], 23.7%. The inhibition in vivo at 100 mg/kg in test [11] amounted to 29.7%; in test [16], 29.1%.

Regarding `CN(CCOc1ccc(CC2SC(=O)NC2=O)cc1)c1ccccn1` (configuration not stated) [ROSIGLITAZONE], the values for the inhibition in vivo at 30 mg/kg in test [1] and in test [3] were -40.7% and -33.3%, respectively. Moreover, the Activity came out at 53.7% in test [2]; 26.4% in test [5]; 24% in test [9]; 32.5% in test [6]; 61.6% in [17]; 44.8% in test [8].
